The species named for experiment [1] is Bos taurus. In words: Inhibition of calf brain tubulin polymerization at 20 uM after 20 mins by turbidimetric method.
For a further experiment, the system named is HL-60. In words: Cytotoxicity against human HL60 cells after 72 hrs by XTT assay. Format: functional, cell-based. The following applies: HL-60, 72 h. The method in brief:
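Cells seeded per well (HeLa 1.5 × 10^3, HT-29 3 × 10^3, A-549 5 × 10^3, HL-60 3 × 10^3). Adherent lines attached for 24 h at 37 °C, 5% CO2. Compound exposure at various concentrations for 72 h. XTT/PMS reagent added, 4 h further incubation, formazan absorbance read at 490 nm (reference 655 nm). IC50 is concentration giving 50% proliferation inhibition. Mean of three independent experiments run in triplicate.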
A general note: Formazan colour is commonly taken as a measure of viable cells.

The next experiment relates to A549. In words: Cytotoxicity against human A549 cells after 72 hrs by XTT assay. The following applies: A549, 72 h. Format: functional, cell-based.
The subject of the next experiment is HeLa. Put plainly: Cytotoxicity against human HeLa cells after 72 hrs by XTT assay. The class given is functional, cell-based.
For another experiment, the system named is HT-29. Put plainly: Cytotoxicity against human HT-29 cells after 72 hrs by XTT assay. The class given is functional, cell-based. To be noted: HT-29, 72 h.
Experiment [2] in a line: Inhibition of calf brain tubulin polymerization after 20 mins by turbidimetric method. The arrangement: species or system Bos taurus. The method, boiled down: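 Microtubule protein at 1.0 mg/mL in 0.1 M MES, 1 mM EGTA, 1 mM MgCl2, 1 mM β-ME, 1.5 mM GTP, pH 6.7, with 4% DMSO. Preincubated with ligand 30 min at 20 °C, then 10 min on ice. Assembly started by shift from 4 to 37 °C and followed by turbidity at 450 nm. IC50 read graphically as 50% inhibition at 20 min. At least two independent experiments using different protein preparations.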

The species named for experiment [3] is Bos taurus. In words: Inhibition of calf brain tubulin polymerization at 40 uM after 20 mins by turbidimetric method.
The species named for experiment [4] is Bos taurus. Put plainly: Inhibition of calf brain tubulin polymerization at 5 uM after 20 mins by turbidimetric method.

With `COc1ccc(C(=O)c2cc(OC)c(OC)c(OC)c2)cc1[N+](=O)[O-]`, the inhibition (usually the percentage by which the read-out fell short of the control) in the experiment listed under Bos taurus [1] came out at 12%. Besides, the IC50 (in general, the midpoint of a concentration-inhibition curve) with HL-60 was 1800 nM; with A549 it was greater than 10000 nM; in the experiment with HeLa it was 2500 nM; in the experiment with HT-29, 2900 nM.

Compound `C=C(c1ccc2ccccc2c1)c1ccc(OC)c(OC)c1OC` came in with an inhibition in the experiment listed under Bos taurus [1] of 11%. Besides, the IC50 in the experiment with HeLa was 200 nM; with HT-29, greater than 10000 nM.

With `COc1ccc(C(=O)c2cc(OC)c(OC)c(OC)c2)cc1O` [PHENSTATIN], the IC50 in experiment [2] was 2.5 µM; in the experiment with HL-60 it was 31 nM; in the experiment with A549 it was 290 nM; in the experiment on HT-29, 1800 nM. The inhibition in the experiment listed under Bos taurus [1] turned out to be 94%.

`C=C(c1ccc(OC)c([N+](=O)[O-])c1)c1ccc(OC)c(OC)c1OC` had an inhibition in the experiment listed under Bos taurus [1] of 12%. The IC50 is 2600 nM with HL-60, greater than 10000 nM with A549, 32 nM in the experiment with HeLa and 2900 nM in the experiment with HT-29.

Take `C=C(c1ccc2c(ccn2CC)c1)c1ccc(OC)c(OC)c1OC`: the inhibition in the experiment filed under Bos taurus [1] was 34%. For the same compound, the figures for the IC50 with A549, in the experiment on HeLa and in the experiment on HT-29 were greater than 10000 nM, greater than 1000 nM and greater than 1000 nM, respectively.

Take `COc1ccc(C(=O)c2cc(OC)c(OC)c(OC)c2)cc1`: the inhibition in the experiment listed under Bos taurus [1] was 20%. The concentration for half-maximal inhibition (IC50) in the experiment on HL-60 is 270 nM; in the experiment on A549, 3100 nM; with HeLa, 37 nM; in the experiment on HT-29, 290 nM.

`CCn1ccc2cc(C(O)c3ccc(OC)c(OC)c3OC)ccc21` (stereo not drawn) registered an inhibition in the experiment listed under Bos taurus [1] of 0%. The IC50 with HL-60 was greater than 10000 nM; in the experiment with A549, greater than 10000 nM; in the experiment with HeLa it was less than 1000 nM; in the experiment on HT-29, greater than 10000 nM.

On to `C=C(c1ccc(OC)c(O)c1)c1ccc(OC)c(OC)c1OC`, for which the IC50 was found to be 12.2 µM in experiment [2]; 240 nM with HL-60; 220 nM with A549; 35 nM in the experiment on HeLa; 310 nM in the experiment with HT-29. Also, the inhibition in the experiment listed under Bos taurus [1] stood at 86%.

With `COc1ccc(/C=C\c2cc(OC)c(OC)c(OC)c2)cc1O` [COMBRETASTATIN A4], the IC50 was determined as 3 µM in experiment [2] and 2 nM with HL-60.

`COc1ccc(C(O)c2ccc3c(ccn3C)c2)c(OC)c1OC` (stereo not drawn): the inhibition in the experiment filed under Bos taurus [1] came out at 9%. The values for the IC50 in the experiment with A549 and in the experiment with HeLa were greater than 10000 nM and 2500 nM, respectively.

`COc1cc(C(O)c2ccc3c(ccn3C)c2)cc(OC)c1OC` (stereo not drawn): half-maximal inhibition in experiment [2] (IC50) required 18 µM. The same compound showed an inhibition in the experiment filed under Bos taurus [1] of 86%.

In the experiment listed under Bos taurus [3], `COc1cc(C(=O)c2ccc3ccccc3c2)cc(OC)c1OC` displayed an inhibition of 100%. Further, the IC50 turned out to be 1.1 µM in experiment [2] and 44 nM with HeLa.

As for `CCn1ccc2cc(C(=O)c3ccc(OC)c(OC)c3OC)ccc21`, the IC50 is 5.6 µM in experiment [2]; greater than 1000 nM with HL-60; greater than 10000 nM in the experiment with A549; 450 nM in the experiment with HeLa; greater than 1000 nM with HT-29. This compound also came in with an inhibition in the experiment filed under Bos taurus [1] of 47%.

Compound `COc1ccc(C(=O)c2ccc3ccccc3c2)c(OC)c1OC` displayed an inhibition in the experiment listed under Bos taurus [1] of 4%. Moreover, the IC50 with HL-60 is 3300 nM; in the experiment on A549, greater than 10000 nM; in the experiment on HT-29, greater than 10000 nM.

On to `CCn1ccc2cc(C(=O)c3cc(OC)c(OC)c(OC)c3)ccc21`, for which the IC50 in experiment [2] was found to be 5.7 µM; with HT-29, 34 nM. For the same compound, the inhibition in the experiment filed under Bos taurus [1] worked out at 95%.

Consider `C=C(c1cc(OC)c(OC)c(OC)c1)c1ccc2c(ccn2CC)c1`, for which the IC50 in experiment [2] worked out at 6 µM; in the experiment with HeLa, 17 nM; with HT-29 it was 35 nM. For the same compound, the inhibition in the experiment listed under Bos taurus [1] turned out to be 83%.

On to `CCn1ccc2cc(C(O)c3cc(OC)c(OC)c(OC)c3)ccc21` (stereo not drawn), for which the inhibition in the experiment filed under Bos taurus [1] came out at 41%. The IC50 in the experiment with HL-60 was less than 1000 nM; in the experiment with A549, greater than 10000 nM; in the experiment with HeLa, less than 1000 nM; in the experiment with HT-29, greater than 10000 nM.

`COc1cc(C(O)c2ccc3ccccc3c2)cc(OC)c1OC` (stereo not drawn): the inhibition in the experiment listed under Bos taurus [3] was 0%.

For `C=C(c1ccc(OC)c(N)c1)c1ccc(OC)c(OC)c1OC`, the inhibition in the experiment filed under Bos taurus [1] amounted to 32%. Moreover, the IC50 in the experiment with HL-60 was 230 nM; with A549 it was 2700 nM; in the experiment with HeLa it was 60 nM; in the experiment with HT-29, 330 nM.

In the case of `COc1ccc(C(=O)c2cc(OC)c(OC)c(OC)c2)cc1N`, the IC50 in experiment [2] is 1.5 µM; in the experiment with HL-60 it was 30 nM; in the experiment on A549, 57 nM; in the experiment on HeLa it was 30 nM; in the experiment with HT-29 it was 32 nM. The same compound registered an inhibition in the experiment filed under Bos taurus [4] of 81%.

`COc1cccc2c1C(=O)c1c(O)c3c(c(O)c1C2=O)C[C@@](O)(C(=O)CO)C[C@@H]3O[C@H]1C[C@H](N)[C@H](O)[C@H](C)O1` [DOXORUBICIN]: the IC50 was found to be 27 nM in the experiment with HL-60, 290 nM in the experiment with A549, 190 nM in the experiment with HeLa and 240 nM in the experiment with HT-29.

For the compound `C=C(c1cc(OC)c(OC)c(OC)c1)c1ccc2ccccc2c1`, the IC50 in experiment [2] was 15 µM; in the experiment with HL-60, 910 nM; in the experiment with A549 it was 360 nM; with HeLa, 300 nM; in the experiment on HT-29 it was 250 nM. In the experiment filed under Bos taurus [1], this compound registered an inhibition of 82%.

Consider `COc1ccc(C(O)c2ccc3ccccc3c2)c(OC)c1OC` (stereo not drawn), for which the inhibition in the experiment listed under Bos taurus [1] is 0%. Further, the IC50 with A549, in the experiment with HeLa and in the experiment with HT-29 was greater than 10000 nM in each case.

`COc1ccc(C(=O)c2ccc3c(ccn3C)c2)c(OC)c1OC`: the inhibition in the experiment listed under Bos taurus [1] was found to be 40%. For the same compound, the IC50 with A549 came to 500 nM; in the experiment with HeLa it was 30 nM; in the experiment on HT-29, 30 nM.

Turning to `COc1cc(C(=O)c2ccc3c(ccn3C)c2)cc(OC)c1OC`, the inhibition in the experiment filed under Bos taurus [3] was 98%. In addition, the half-maximal inhibitory concentration (IC50) in experiment [2] was determined as 7.9 µM; with HeLa it was 35 nM.

In the experiment filed under Bos taurus [1], `C=C(c1ccc(OC)cc1)c1ccc(OC)c(OC)c1OC` yielded an inhibition of 16%. Further, the IC50 in the experiment with HL-60 is 480 nM; in the experiment with A549, greater than 10000 nM; with HeLa, 300 nM; in the experiment on HT-29, 3200 nM.

Compound `COc1ccc(C(=O)c2ccc(OC)c(OC)c2OC)cc1` had an inhibition in the experiment listed under Bos taurus [1] of 7%. Besides, the IC50 in the experiment on HL-60 is 2000 nM; in the experiment with A549 it was greater than 10000 nM; in the experiment with HeLa it was 1800 nM; in the experiment on HT-29, 3100 nM.
